Key:
Cytochrome P450 2C19 = Cytochrome P450 2C19 (Homo sapiens, UniProt P33261); assay: Inhibition of CYP2C19; type: ADME
Cytochrome P450 3A4 = Cytochrome P450 3A4 (Homo sapiens, UniProt P08684); assay: Inhibition of CYP3A4; type: ADME
[1] = Metabolic stability in rat liver microsomes assessed as compound remaining after 30 mins; type: ADME, Microsome; conditions: read-out: Stability
Summary of the method: (§1)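 Human or rat liver microsomes incubated with compound for 30 min. Result given as percent of parent compound remaining.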

Cytochrome P450 2C9 = Cytochrome P450 2C9 (Homo sapiens, UniProt P11712); assay: Inhibition of CYP2C9; type: ADME
Cytochrome P450 2C9, sequence (P11712 whole entry): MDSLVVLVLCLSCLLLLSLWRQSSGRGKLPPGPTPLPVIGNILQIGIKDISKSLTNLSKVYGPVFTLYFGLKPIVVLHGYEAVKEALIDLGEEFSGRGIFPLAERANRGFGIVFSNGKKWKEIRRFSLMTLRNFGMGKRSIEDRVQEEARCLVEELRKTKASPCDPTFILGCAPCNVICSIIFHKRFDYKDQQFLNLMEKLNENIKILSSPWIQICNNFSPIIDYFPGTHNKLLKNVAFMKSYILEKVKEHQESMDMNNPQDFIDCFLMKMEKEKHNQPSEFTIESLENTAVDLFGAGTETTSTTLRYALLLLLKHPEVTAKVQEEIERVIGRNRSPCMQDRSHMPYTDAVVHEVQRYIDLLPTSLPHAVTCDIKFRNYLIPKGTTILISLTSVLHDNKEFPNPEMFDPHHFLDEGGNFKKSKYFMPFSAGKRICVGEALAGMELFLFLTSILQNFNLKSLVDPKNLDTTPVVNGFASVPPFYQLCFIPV

[2] = Kinetic solubility of the compound in 1%DMSO at pH 6.8; type: physicochemical; conditions: read-out: Kinetic_solubility
Summary of the method: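 Kinetic solubility measured at pH 6.8 from a 1% DMSO solution.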

Cytochrome P450 1A2 = molecular target: T1, Cytochrome P450 1A2 (Homo sapiens, UniProt P05177); assay: Inhibition of CYP1A2; type: ADME
T1 sequence (P05177 whole entry): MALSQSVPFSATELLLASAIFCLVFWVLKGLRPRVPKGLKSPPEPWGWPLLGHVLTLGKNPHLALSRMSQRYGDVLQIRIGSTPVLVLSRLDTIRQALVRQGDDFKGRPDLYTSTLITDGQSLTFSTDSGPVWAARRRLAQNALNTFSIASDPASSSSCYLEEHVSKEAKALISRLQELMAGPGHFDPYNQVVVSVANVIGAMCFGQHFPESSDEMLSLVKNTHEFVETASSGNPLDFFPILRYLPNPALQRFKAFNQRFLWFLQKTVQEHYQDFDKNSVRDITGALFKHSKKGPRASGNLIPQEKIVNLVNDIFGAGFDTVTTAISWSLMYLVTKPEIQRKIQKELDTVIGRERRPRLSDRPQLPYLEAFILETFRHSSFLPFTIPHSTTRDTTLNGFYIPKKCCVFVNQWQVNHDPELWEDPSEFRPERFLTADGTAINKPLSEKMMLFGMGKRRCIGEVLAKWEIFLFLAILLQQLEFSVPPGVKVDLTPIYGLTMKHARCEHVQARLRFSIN

[3] = molecular target: T2, Neuropeptide Y receptor type 5 (Mus musculus, UniProt O70342); assay: Displacement of [125I]PYY from mouse NPY Y5 receptor
T2 sequence (O70342 whole entry): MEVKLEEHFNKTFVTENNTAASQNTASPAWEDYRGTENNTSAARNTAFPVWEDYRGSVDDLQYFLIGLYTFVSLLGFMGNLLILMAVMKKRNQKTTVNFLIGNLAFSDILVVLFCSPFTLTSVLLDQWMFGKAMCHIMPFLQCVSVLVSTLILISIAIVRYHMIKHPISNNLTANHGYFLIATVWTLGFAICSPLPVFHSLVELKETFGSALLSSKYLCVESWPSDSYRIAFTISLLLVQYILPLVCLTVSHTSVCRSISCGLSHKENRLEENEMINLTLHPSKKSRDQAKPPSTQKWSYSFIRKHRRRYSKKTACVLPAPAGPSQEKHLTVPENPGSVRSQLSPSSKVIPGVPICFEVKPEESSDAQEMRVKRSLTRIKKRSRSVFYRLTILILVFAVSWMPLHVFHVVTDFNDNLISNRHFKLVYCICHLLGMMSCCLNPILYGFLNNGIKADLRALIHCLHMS
Summary of the method: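 Competition binding at mouse NPY Y5 receptors with 125I-PYY as ligand. IC50 is the concentration giving 50% inhibition of total specific binding, taken as the mean of two or more independent assays.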

Cytochrome P450 2D6 = Cytochrome P450 2D6 (Homo sapiens, UniProt P10635); assay: Inhibition of CYP2D6; type: ADME
Cytochrome P450 2D6, sequence (P10635 whole entry): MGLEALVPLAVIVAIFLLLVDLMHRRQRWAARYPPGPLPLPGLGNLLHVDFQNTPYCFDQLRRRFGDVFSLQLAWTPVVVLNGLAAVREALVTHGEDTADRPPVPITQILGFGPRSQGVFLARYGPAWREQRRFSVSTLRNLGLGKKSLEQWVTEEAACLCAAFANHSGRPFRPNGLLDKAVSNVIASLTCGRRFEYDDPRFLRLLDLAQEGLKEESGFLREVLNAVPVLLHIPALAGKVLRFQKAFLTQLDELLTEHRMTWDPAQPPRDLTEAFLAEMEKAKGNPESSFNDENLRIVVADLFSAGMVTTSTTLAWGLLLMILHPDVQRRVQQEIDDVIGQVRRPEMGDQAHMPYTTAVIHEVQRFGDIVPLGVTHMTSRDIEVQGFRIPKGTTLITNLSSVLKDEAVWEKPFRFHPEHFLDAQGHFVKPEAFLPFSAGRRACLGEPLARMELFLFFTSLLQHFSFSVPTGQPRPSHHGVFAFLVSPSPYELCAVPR

[4] = Metabolic stability in human liver microsomes assessed as compound remaining after 30 mins; type: ADME, Microsome; conditions: read-out: Stability; summary of the method: as §1
Mus musculus [5] = assay: Antiobesity activity in DIO mouse assessed as decrease in [cPP(1 to 7),NPY(19 to 23),Ala(31),Alb(32),Gln(34)]-induced food intake at 12.5 mg/kg, po administered 1 hr prior to [cPP(1 to 7),NPY(19 to 23),Ala(31),Alb(32),Gln(34)]-induction measured at 2 hrs relative to vehicle-treated control; type: functional; set-up: scale not given: the % may be the effect or the level left
Mus musculus [6] = assay: Antiobesity activity in DIO mouse assessed as decrease in [cPP(1 to 7),NPY(19 to 23),Ala(31),Alb(32),Gln(34)]-induced food intake at 12.5 mg/kg, po administered 1 hr prior to [cPP(1 to 7),NPY(19 to 23),Ala(31),Alb(32),Gln(34)]-induction measured at 4 hrs relative to vehicle-treated control; type: functional; set-up: scale not given: the % may be the effect or the level left
Summary of the method: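 Diet-induced obese mice dosed orally at 12.5 mg/kg 1 h before icv injection of a Y5-selective agonist (0.1 nmol). Cumulative food intake recorded over the following 4 h.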

Cytochrome P450 2C19, sequence (P33261 whole entry): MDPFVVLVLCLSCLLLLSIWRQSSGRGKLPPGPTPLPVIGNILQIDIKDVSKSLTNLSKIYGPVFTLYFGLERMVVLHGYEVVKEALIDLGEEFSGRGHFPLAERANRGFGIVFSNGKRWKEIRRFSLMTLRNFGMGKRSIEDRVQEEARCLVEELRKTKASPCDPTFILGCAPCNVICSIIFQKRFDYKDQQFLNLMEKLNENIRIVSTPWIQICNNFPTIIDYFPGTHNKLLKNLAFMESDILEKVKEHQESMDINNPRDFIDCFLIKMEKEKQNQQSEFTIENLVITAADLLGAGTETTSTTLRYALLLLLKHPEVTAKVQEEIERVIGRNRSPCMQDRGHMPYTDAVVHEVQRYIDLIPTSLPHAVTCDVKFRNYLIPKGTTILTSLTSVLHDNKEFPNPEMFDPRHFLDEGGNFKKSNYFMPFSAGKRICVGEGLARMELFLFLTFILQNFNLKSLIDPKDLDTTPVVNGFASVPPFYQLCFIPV
Cytochrome P450 3A4, sequence (P08684 whole entry): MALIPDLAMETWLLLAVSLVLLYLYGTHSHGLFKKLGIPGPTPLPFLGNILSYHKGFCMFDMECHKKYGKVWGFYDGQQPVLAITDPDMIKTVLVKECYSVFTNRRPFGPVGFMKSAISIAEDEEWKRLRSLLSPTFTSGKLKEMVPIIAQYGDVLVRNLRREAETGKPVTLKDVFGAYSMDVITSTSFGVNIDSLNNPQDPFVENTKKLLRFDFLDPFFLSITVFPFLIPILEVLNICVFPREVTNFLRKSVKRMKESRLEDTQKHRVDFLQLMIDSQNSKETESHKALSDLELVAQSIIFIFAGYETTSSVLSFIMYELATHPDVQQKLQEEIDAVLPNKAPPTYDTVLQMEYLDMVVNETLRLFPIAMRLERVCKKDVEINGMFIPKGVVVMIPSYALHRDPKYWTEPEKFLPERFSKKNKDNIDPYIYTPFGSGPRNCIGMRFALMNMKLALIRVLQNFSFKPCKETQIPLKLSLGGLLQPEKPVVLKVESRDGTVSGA

| Structure (SMILES) | INH (Cytochrome P450 2C19) [µM] | INH (Cytochrome P450 3A4) [µM] | remaining at 0.5 h [1] [%] | INH (Cytochrome P450 2C9) [µM] | solubility kinetic [2] | INH (Cytochrome P450 1A2) [µM] | IC50 [3] [nM] | INH (Cytochrome P450 2D6) [µM] | remaining at 0.5 h [4] [%] | Activity (Mus musculus [5]) [%] | Activity (Mus musculus [6]) [%] |
| --- | --- | --- | --- | --- | --- | --- | --- | --- | --- | --- | --- |
| CCCS(=O)(=O)c1ccc2nc(N3CCN(C)C(c4ccccc4)C3)[nH]c2c1 (configuration not stated) | > 20 | > 20 | 21.1 | > 20 | > 50 µM | > 20 | 4.99 | > 20 | 21.9 | – | – |
| CCCS(=O)(=O)c1ccc2nc(N3CCOC(c4ccccc4)C3)[nH]c2c1 (configuration not stated) | 19 | > 20 | 45.9 | > 20 | > 50 µM | > 20 | 0.6 | > 20 | 77.9 | – | – |
| CCCS(=O)(=O)c1ccc2[nH]c(N3CCNC(c4ccccc4)C3)nc2c1 (configuration not stated) | > 20 | > 20 | 44 | > 20 | > 50 µM | > 20 | 6.82 | > 20 | 64.4 | – | – |
| CCCS(=O)(=O)c1ccc2nc(N3CCCC(c4ccccc4)C3)[nH]c2c1 (configuration not stated) | 12 | 6.9 | 2.2 | 9.4 | 19.1 µM | > 20 | 0.29 | 13 | 45.2 | – | – |
| CCCS(=O)(=O)c1ccc2[nH]c(C3CN(c4ccccc4)CCO3)nc2c1 (configuration not stated) | > 20 | > 20 | 7.5 | > 20 | > 50 µM | > 20 | 15.9 | > 20 | 66.1 | – | – |
| CCCS(=O)(=O)c1ccc2nc(C3CCC(=O)N(c4ccccc4)C3)[nH]c2c1 (configuration not stated) | > 20 | > 20 | 62 | > 20 | > 50 µM | > 20 | 193 | > 20 | 81.1 | – | – |
| CCS(=O)(=O)c1ccc2nc(N3CCOC(c4ccccc4)C3)[nH]c2c1 (configuration not stated) | > 20 | > 20 | 76.1 | > 20 | > 50 µM | > 20 | 0.43 | > 20 | 89 | 56 | 42.7 |
| CC(C)S(=O)(=O)c1ccc2nc(N3CCOC(c4ccccc4)C3)[nH]c2c1 (configuration not stated) | 19 | 16 | 49.5 | > 20 | > 50 µM | 15 | 1.33 | > 20 | 87 | – | – |
| CC(C)(C)S(=O)(=O)c1ccc2[nH]c(N3CCOC(c4ccccc4)C3)nc2c1 (configuration not stated) | > 20 | 14 | 56.4 | > 20 | 10.7 µM | > 20 | 4.27 | > 20 | 78.5 | – | – |
| CC(C)CS(=O)(=O)c1ccc2[nH]c(N3CCOC(c4ccccc4)C3)nc2c1 (configuration not stated) | > 20 | 9.3 | 2.4 | 17 | 43.2 µM | > 20 | 0.28 | > 20 | 55.1 | – | – |
| O=S(=O)(c1ccc2nc(N3CCOC(c4ccccc4)C3)[nH]c2c1)C(F)(F)F (configuration not stated) | 1.7 | 2.3 | 67.9 | 4.5 | 3.7 µM | 17 | 0.73 | 5.5 | 81.7 | – | – |
| O=S(=O)(CC(F)(F)F)c1ccc2[nH]c(N3CCOC(c4ccccc4)C3)nc2c1 (configuration not stated) | > 20 | 15 | 63.5 | > 20 | > 50 µM | > 20 | 0.21 | > 20 | 85 | – | – |
| CC(C)(C(F)(F)F)S(=O)(=O)c1ccc2nc(N3CCOC(c4ccccc4)C3)[nH]c2c1 (configuration not stated) | 17 | 8.2 | 37.8 | 11 | 11.6 µM | 18 | 1.43 | 18 | 60.2 | – | – |
| CCS(=O)(=O)c1ccc2[nH]c(N3CCOC(c4ccc(F)cc4)C3)nc2c1 (configuration not stated) | > 20 | > 20 | 87.1 | > 20 | > 50 µM | > 20 | 1.05 | > 20 | 92.4 | – | – |
| CCS(=O)(=O)c1ccc2[nH]c(N3CCOC(c4ccc(Cl)cc4)C3)nc2c1 (configuration not stated) | 9.1 | 13 | 87.2 | > 20 | 38.1 µM | 9.2 | 0.85 | 18 | 94.6 | – | – |
| CCS(=O)(=O)c1ccc2[nH]c(N3CCOC(c4ccc(C)cc4)C3)nc2c1 (configuration not stated) | 17 | > 20 | 34 | > 20 | 21.6 µM | > 20 | 0.8 | > 20 | 87.8 | – | – |
| CCS(=O)(=O)c1ccc2[nH]c(N3CCOC(c4ccc(OC)cc4)C3)nc2c1 (configuration not stated) | > 20 | > 20 | 48 | > 20 | > 50 µM | > 20 | 3.03 | > 20 | 81 | – | – |
| CCS(=O)(=O)c1ccc2[nH]c(N3CCO[C@H](c4ccccc4)C3)nc2c1 | – | – | – | – | – | – | – | – | – | 67.2 | 71 |
| CCCS(=O)(=O)c1ccc2[nH]c(N3CCC(c4ccccc4)C3)nc2c1 (configuration not stated) | > 20 | 14 | 19.2 | 17 | 15.4 µM | > 20 | 1.01 | > 20 | 74.9 | – | – |
| CCCS(=O)(=O)c1ccc2[nH]c(C3CCOC(c4ccccc4)C3)nc2c1 (mixture of isomers) | 20 | > 20 | 74 | > 20 | > 50 µM | > 20 | 17.2 | > 20 | 65 | – | – |
| CC(C)(C)S(=O)(=O)N[C@H]1CC[C@H](C(=O)Nc2ccc(C(F)(F)F)cn2)CC1 [VELNEPERIT] | – | – | – | – | 1.6 µg/mL | – | 4.6 | – | – | – | – |
